High-throughput results deposited in PubChem BioAssay by SRMLSC.
Fibroblast inh: blocks proliferation of human lung fibroblasts. LL 47 human lung fibroblast viability, ATP luminescence; hits give low values. viability, % at 10 µM. 85,000 compounds, 1.1% hits. AID 719;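 active = viability at or below 50% in the single dose screen; inactive = viability above 50%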;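 note: compound exposure lasted 72 h before the ATP readout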
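material = human LL 47 lung fibroblast cells | dosing = compounds added from tenfold dosing solution, 0.1% DMSO final | timing = overnight cell rest, 72 h compound treatment at 37 °C | measured by = CellTiter-Glo luminescence measuring cellular ATP | evaluation = % viability versus median cells-only luminescence | control set = cell-only wells, no compound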
HCT116 bCat-KO: beta-catenin-lacking colon tumor cell growth suppression. 140,000 compounds, 1.5% hits. HCT116 beta-catenin knockout viability, CellTiter-Glo, 60 h; hits give low values. viability, % at 10 µM;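 active = viability at or under a set limit, the compound median less 4 SD, cut at about 6% in these data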
H69AR inhibit: growth inhibitors of human H69AR lung tumor cells. H69AR lung tumor viability, ATP luminescence, 72 h; hits give low values. viability, % at 10 µM. 85,000 compounds, 6% hits;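 active = viability at or below 40%; inactive = viability above 40%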;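 note: multidrug resistant small cell line overexpressing MRP-1 efflux transporter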
HCT116 PTEN-null: PTEN-deleted cell growth suppression; HCT116 PTEN-null viability, CellTiter-Glo, 60 h; hits give low values; viability, % at 10 µM; 140,000 compounds, 1.2% hits;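 active = viability at or below a set limit, 4 SD under the median of all tested compounds, cut at about 3.7% in these data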;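 note: PTEN knockout HCT116 line with beta catenin targeted HCT116 as companion control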
HUVEC prolif 384: blocks proliferation of human endothelial cells; HUVEC proliferation, CellTiter-Glo luminescence, 72 h; hits give low values; viability, % at 10 µM (by protocol); 86,000 compounds, 1.1% hits;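 active = viability at or below 30%; inactive = viability above 30%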
Numbers stand for hits; n = inactive; x = no result given. The sample as a whole holds a higher share of hits than the screen did.

SMILES	Fibroblast inh	HCT116 bCat-KO	H69AR inhibit	HCT116 PTEN-null	HUVEC prolif 384
CNCc1ccccc1Sc1ccc(O)c(O)c1	x	n	x	n	x
Cc1ccc(S(=O)(=O)CCSc2nc(C)cc(C(F)(F)F)c2C#N)cc1	n	n	1.6	n	n
CCCCn1c(SCC(=O)Nc2sc3c(c2C(N)=O)CCC3)nnc1-c1ccccc1	n	x	24.5	x	n
O=C(Nc1c(C(=O)Nc2cccc(F)c2)oc2ccccc12)c1ccc2c(c1)OCO2	n	n	24.4	n	n
Cc1cc(NC(=O)CSc2nc3ccccc3c(=O)n2C2CCCC2)no1	n	n	29.0	n	n
O=C(NCc1ccccn1)C1CCN(S(=O)(=O)N2CCCC2)CC1	n	n	n	n	n
COc1ccc(-c2nn(-c3ccccc3)cc2/C=N/N=C(N)N)cc1OC	x	1.6	x	1.2	x
CCN1CCN(c2cc(C)c3cc(NC(=O)Cc4ccccc4OC)ccc3n2)CC1	x	n	x	n	x
CCC1(c2ccc(F)cc2)NC(=O)N(CC(=O)Nc2ccc(-c3nc4ccc(C)cc4s3)cc2)C1=O (configuration not stated)	x	1.1	x	1.3	x
C#CCSc1nnc(-c2cccc3ccccc23)o1	n	x	21	x	n
COc1cc(/C=C(\C#N)c2nc3ccccc3[nH]2)cc(Br)c1OCc1ccc(F)cc1	x	2.1	x	2.1	x
O=C(O)c1ccccc1C(=O)N(Cc1ccccc1)Cc1ccccc1	n	n	n	n	n
Cc1cc(C)c2nc(NNC(=O)c3ccc(S(=O)(=O)N4CC(C)CC(C)C4)cc3)sc2c1 (configuration not stated)	x	n	x	n	x
CCN(CC)C(=O)c1c(Cl)nc(C)c([N+](=O)[O-])c1C	x	n	x	n	x
Cc1oc(-c2ccccc2F)nc1CN1CCC(C(=O)NCCC2=CCCCC2)CC1	n	n	n	n	20
O=c1c(-c2nc3ccccc3o2)c2oc3ccccc3n2c2ccccc12	x	n	x	n	x
COc1ccccc1CC(=O)Nc1ccc(-c2noc(COc3ccc(Cl)c(C)c3)n2)cc1	n	n	30	n	n
CCOC(=O)c1nnn(-c2nonc2N)c1COc1cc(C)c(Cl)c(C)c1	n	x	24	x	n
COCCCNC(=O)c1cc2c(=O)n(C)c3ccccc3c2n1C	n	n	24	n	n
C=CCOc1c(Br)cc(/C=N/O)cc1OCC	x	n	x	n	x
Oc1ccccc1-c1nc(NCCN2CCOCC2)c2ccccc2n1	n	n	12	n	n
N#Cc1c(-c2cccc(F)c2)cc(-c2ccccc2)nc1Br	x	n	x	n	x
CSc1nnc2c3c4c(sc3nc(-n3nc(C)cc3C)n12)COC(C)(C)C4	n	n	n	n	n
CCOC(=O)Cc1c(C)nc2c(-c3cccc(Br)c3)c[nH]n2c1=O	n	n	28	n	4.7
CCc1c(C)nc2cc(-c3ccc(OC)c(OC)c3)nn2c1N1CCCC1	n	n	38	n	n
SMILES	Fibroblast inh	HCT116 bCat-KO	H69AR inhibit	HCT116 PTEN-null	HUVEC prolif 384
Cc1ccc(CN2CCN(CC3CC4C=CC3C4)CC2)cc1 (configuration not stated)	n	n	n	n	n
COc1ccc(Nc2cc(C)nc3nc(C)nn23)cc1Cl	n	n	n	n	n
CC[C@@H](C)[C@H](NC(=O)OC(C)(C)C)c1nnc(S(=O)(=O)Cc2cc(C)ccc2C)o1	14	2.8	0.2	3.8	n
COc1cccc(/C=N/n2c(N)nc3ccccc32)c1OC	n	n	n	n	n
CCOC(=O)c1oc2ccc(CNC(C)(C)C)c(Cl)c2c1C	n	n	n	n	n
Cc1cc(C)nc(SCC(=O)NC2=NN=C(c3ccc(Br)cc3)CS2)n1	x	1.5	x	2.8	x
O=c1[nH]c(=O)n(Cc2ccco2)c2c1C(C(F)(F)F)(C(F)(F)F)N=C(CCC1CCCCC1)N2	n	n	9.5	n	n
COc1ccc2cc3cc(C(=O)NCCN4CCN(c5ccccc5F)CC4)oc3nc2c1	n	n	n	n	n
O=C(Cc1cccc2ccccc12)NC(NC(=S)Nc1ccccc1Cl)C(Cl)(Cl)Cl (configuration not stated)	x	n	x	n	x
COCCCNC(=O)C1CCCN(S(=O)(=O)c2ccc(C)cc2)C1 (configuration not stated)	n	n	n	n	n
COc1ccc(-c2cc(C(=O)Nc3c(Cl)cc(Cl)cc3Cl)c3ccccc3n2)cc1OC	x	2.1	x	1.8	x
